Measurements taken from ChEMBL document CHEMBL4266015, “Scaffold Ranking and Positional Scanning Identify Novel Neurite Outgrowth Promoters with Nanomolar Potency” (2018).

Assay: Induction of neurite outgrowth in rat hippocampal neurons assessed as neurite total length at 250 ng/ml after 48 hrs relative to control
Assay type: functional, Hippocampal neurone
Method in brief: (§1)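 E18 rat hippocampal neurons were plated on PDL at 1800 cells/well in NbActive4, adhered 2 h, then treated with compound prediluted in medium at 4× final for 48 h. Cells were fixed, stained for βIII-tubulin, imaged and auto-traced. Mean neurite total length is a percentage of DMSO vehicle wells on the same plate. ML-7 was the positive control and plates with Z-factor >0.5 were accepted.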

| Compound | Activity |
| --- | --- |
| S=C1N(CCCC[C@H]2CNC(C3CCCC3)=N2)C[C@@H](c2ccccc2)N1CCC1CCCCC1 | 232.4% |
| CC(C)C[C@@H]1CN(CCCC[C@H]2CNC(C3CCCC3)=N2)C(=S)N1CCC1CCCCC1 | 277.2% |
| CCC(C)CC1=N[C@@H](CCCCN2C[C@@H](C)N(CCC3CCC(C)CC3)C2=S)CN1 (stereo partly drawn) | 266.7% |
| CCC(C)CC1=N[C@@H](CCCCN2C[C@@H](c3ccccc3)N(CCCCC(C)C)C2=S)CN1 (stereo partly drawn) | 265.8% |
| CC(C)C[C@@H]1CN(CCCC[C@H]2CNC(CCCCc3ccccc3)=N2)C(=S)N1CCCC1CCCCC1 | 267.3% |
| CCC(C)C1=N[C@@H](CCCCN2C[C@@H](c3ccccc3)N(CC3CCC(C)CC3)C2=S)CN1 (stereo partly drawn) | 255.9% |
| CC(C)CCCCN1C(=S)N(CCCC[C@H]2CNC(CCCCc3ccccc3)=N2)C[C@H]1CC(C)C | 265.6% |

Assay: Induction of neurite outgrowth in rat hippocampal neurons assessed as neurite total length at 15.625 ng/ml after 48 hrs relative to control
Assay type: functional, Hippocampal neurone
Method in brief: as §1

| Compound | Activity |
| --- | --- |
| S=C1N(CCCC[C@H]2CNC(C3CCCC3)=N2)C[C@@H](c2ccccc2)N1CCC1CCCCC1 | 182.3% |
| CC(C)C[C@@H]1CN(CCCC[C@H]2CNC(C3CCCC3)=N2)C(=S)N1CCC1CCCCC1 | 194.9% |
| CCC(C)CC1=N[C@@H](CCCCN2C[C@@H](C)N(CCC3CCC(C)CC3)C2=S)CN1 (stereo partly drawn) | 97.33% |
| CCC(C)CC1=N[C@@H](CCCCN2C[C@@H](c3ccccc3)N(CCCCC(C)C)C2=S)CN1 (stereo partly drawn) | 121.4% |
| CC(C)C[C@@H]1CN(CCCC[C@H]2CNC(CCCCc3ccccc3)=N2)C(=S)N1CCCC1CCCCC1 | 114% |
| CCC(C)C1=N[C@@H](CCCCN2C[C@@H](c3ccccc3)N(CC3CCC(C)CC3)C2=S)CN1 (stereo partly drawn) | 190% |
| CC(C)CCCCN1C(=S)N(CCCC[C@H]2CNC(CCCCc3ccccc3)=N2)C[C@H]1CC(C)C | 127.4% |

Assay: Induction of neurite outgrowth in rat hippocampal neurons assessed as neurite total length after 48 hrs
Assay type: functional, Hippocampal neurone
Method in brief: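 Dissociated E18 rat hippocampal neurons were seeded on PDL-coated plates at 1800 cells/well in NbActive4 and allowed to adhere 2 h. Compounds were prediluted in medium at 4× final and added, then cells were grown 48 h (2 DIV). Wells were fixed, immunostained for βIII-tubulin and imaged by automated tracing. ED200% and ED300% values were linearly interpolated from dose-response curves of mean neurite total length.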

| Compound | ED200 | ED300 |
| --- | --- | --- |
| S=C1N(CCCC[C@H]2CNC(C3CCCC3)=N2)C[C@@H](c2ccccc2)N1CCC1CCCCC1 | 7 nM | 91 nM |
| CC(C)C[C@@H]1CN(CCCC[C@H]2CNC(C3CCCC3)=N2)C(=S)N1CCC1CCCCC1 | 4 nM | >543 nM |
| CCC(C)C1=N[C@@H](CCCCN2C[C@@H](c3ccccc3)N(CC3CCC(C)CC3)C2=S)CN1 (stereo partly drawn) | 5 nM | 54 nM |

Assay: Induction of neurite outgrowth in rat hippocampal neurons assessed as neurite total length at 125 ng/ml after 48 hrs relative to control
Assay type: functional, Hippocampal neurone
Method in brief: as §1

| Compound | Activity |
| --- | --- |
| S=C1N(CCCC[C@H]2CNC(C3CCCC3)=N2)C[C@@H](c2ccccc2)N1CCC1CCCCC1 | 261.9% |
| CC(C)C[C@@H]1CN(CCCC[C@H]2CNC(C3CCCC3)=N2)C(=S)N1CCC1CCCCC1 | 282.9% |
| CCC(C)CC1=N[C@@H](CCCCN2C[C@@H](C)N(CCC3CCC(C)CC3)C2=S)CN1 (stereo partly drawn) | 166.2% |
| CCC(C)CC1=N[C@@H](CCCCN2C[C@@H](c3ccccc3)N(CCCCC(C)C)C2=S)CN1 (stereo partly drawn) | 263.7% |
| CC(C)C[C@@H]1CN(CCCC[C@H]2CNC(CCCCc3ccccc3)=N2)C(=S)N1CCCC1CCCCC1 | 200.8% |
| CCC(C)C1=N[C@@H](CCCCN2C[C@@H](c3ccccc3)N(CC3CCC(C)CC3)C2=S)CN1 (stereo partly drawn) | 301.9% |
| CC(C)CCCCN1C(=S)N(CCCC[C@H]2CNC(CCCCc3ccccc3)=N2)C[C@H]1CC(C)C | 237.1% |

Assay: Induction of neurite outgrowth in rat hippocampal neurons assessed as neurite total length at 31.25 ng/ml after 48 hrs relative to control
Assay type: functional, Hippocampal neurone
Method in brief: as §1

| Compound | Activity |
| --- | --- |
| S=C1N(CCCC[C@H]2CNC(C3CCCC3)=N2)C[C@@H](c2ccccc2)N1CCC1CCCCC1 | 251.5% |
| CC(C)C[C@@H]1CN(CCCC[C@H]2CNC(C3CCCC3)=N2)C(=S)N1CCC1CCCCC1 | 256.5% |
| CCC(C)CC1=N[C@@H](CCCCN2C[C@@H](C)N(CCC3CCC(C)CC3)C2=S)CN1 (stereo partly drawn) | 134.9% |
| CCC(C)CC1=N[C@@H](CCCCN2C[C@@H](c3ccccc3)N(CCCCC(C)C)C2=S)CN1 (stereo partly drawn) | 179.4% |
| CC(C)C[C@@H]1CN(CCCC[C@H]2CNC(CCCCc3ccccc3)=N2)C(=S)N1CCCC1CCCCC1 | 135.5% |
| CCC(C)C1=N[C@@H](CCCCN2C[C@@H](c3ccccc3)N(CC3CCC(C)CC3)C2=S)CN1 (stereo partly drawn) | 256.2% |
| CC(C)CCCCN1C(=S)N(CCCC[C@H]2CNC(CCCCc3ccccc3)=N2)C[C@H]1CC(C)C | 145.3% |

Assay: Induction of neurite outgrowth in rat hippocampal neurons assessed as neurite total length at 62.5 ng/ml after 48 hrs relative to control
Assay type: functional, Hippocampal neurone
Method in brief: as §1

| Compound | Activity |
| --- | --- |
| S=C1N(CCCC[C@H]2CNC(C3CCCC3)=N2)C[C@@H](c2ccccc2)N1CCC1CCCCC1 | 260.5% |
| CC(C)C[C@@H]1CN(CCCC[C@H]2CNC(C3CCCC3)=N2)C(=S)N1CCC1CCCCC1 | 271% |
| CCC(C)CC1=N[C@@H](CCCCN2C[C@@H](C)N(CCC3CCC(C)CC3)C2=S)CN1 (stereo partly drawn) | 150% |
| CCC(C)CC1=N[C@@H](CCCCN2C[C@@H](c3ccccc3)N(CCCCC(C)C)C2=S)CN1 (stereo partly drawn) | 252.8% |
| CC(C)C[C@@H]1CN(CCCC[C@H]2CNC(CCCCc3ccccc3)=N2)C(=S)N1CCCC1CCCCC1 | 199.3% |
| CCC(C)C1=N[C@@H](CCCCN2C[C@@H](c3ccccc3)N(CC3CCC(C)CC3)C2=S)CN1 (stereo partly drawn) | 296.7% |
| CC(C)CCCCN1C(=S)N(CCCC[C@H]2CNC(CCCCc3ccccc3)=N2)C[C@H]1CC(C)C | 194.1% |

Assay: Induction of neurite outgrowth in rat hippocampal neurons assessed as neurite total length at 500 ng/ml after 48 hrs relative to control
Assay type: functional, Hippocampal neurone
Method in brief: as §1

| Compound | Activity |
| --- | --- |
| S=C1N(CCCC[C@H]2CNC(C3CCCC3)=N2)C[C@@H](c2ccccc2)N1CCC1CCCCC1 | 185.9% |
| CC(C)C[C@@H]1CN(CCCC[C@H]2CNC(C3CCCC3)=N2)C(=S)N1CCC1CCCCC1 | 248.7% |
| CCC(C)CC1=N[C@@H](CCCCN2C[C@@H](C)N(CCC3CCC(C)CC3)C2=S)CN1 (stereo partly drawn) | 293.6% |
| CCC(C)CC1=N[C@@H](CCCCN2C[C@@H](c3ccccc3)N(CCCCC(C)C)C2=S)CN1 (stereo partly drawn) | 276.3% |
| CC(C)C[C@@H]1CN(CCCC[C@H]2CNC(CCCCc3ccccc3)=N2)C(=S)N1CCCC1CCCCC1 | 246.8% |
| CCC(C)C1=N[C@@H](CCCCN2C[C@@H](c3ccccc3)N(CC3CCC(C)CC3)C2=S)CN1 (stereo partly drawn) | 279.8% |
| CC(C)CCCCN1C(=S)N(CCCC[C@H]2CNC(CCCCc3ccccc3)=N2)C[C@H]1CC(C)C | 239.9% |
